# Source: PubChem
# UPR CHOP act: apoptotic UPR (CHOP) activation. CHO-CHOP luciferase reporter, luminescence; percent of tunicamycin response over DMSO baseline. activation, % at 10 µM. 0.34% of 330,000 active. AID 449763;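 active = at 10 µM dose, activation of 40% or more, normalized to positive control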
#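 assay system = CHO CHOP reporter cells | amount = 500 CHO-CHOP cells per well | buffer or medium = F12 with 10% FBS | incubation = 16-18 h cell attachment, then 6 h compound exposure, 37 °C | detection = luminescence read with Steady-Glo | read-out = percent activation relative to tunicamycin control | controls = tunicamycin high control, DMSO low control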
# Fh CTSL1 inh: cathepsin L1 inhibition, PFM18AAP counter-screen | recombinant F. hepatica cathepsin L1, Z-Leu-Arg-MCA fluorescence | inhibition, % at 5.96 µM | 0.49% of 300,000 active | AID 1906;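 active = inhibition above the mean of all tested compounds plus 3 SD, set per screening campaign, cut at about 17% in these data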
# UPR XBP1 act: adaptive UPR (XBP1) activation. AID 463104. activation, % at 20 µM. 0.33% of 330,000 active. CHO-XBP1 luciferase reporter, IRE1-XBP1 UPR activation, luminescence; percent of tunicamycin response, DMSO as zero;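 active = versus positive control, 20 µM dose yields 30% or more activation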
#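 Material: IRE1-XBP1 luciferase reporter CHO line / Quantity: one thousand reporter cells per well / Buffer or medium: F12 with 10% serum / Compound: 20 µM single concentration, DMSO 1% / Times: 6 h treatment, 37 °C / Detection: Steady-Glo luciferase glow luminescence, 10 min after reagent addition / Benchmarks: tunicamycin high, DMSO low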
# CHOP inhibitor: blocks CHOP induction under ER stress; CHO-K1 CHOP-promoter luciferase, tunicamycin-induced, 15-18 h; inhibition, % at 10 µM; 3.8% of 220,000 active; AID 2732;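 active = compounds that reduced the stress-induced luciferase reporter signal by more than about 70% of percent inhibition, limit read from the data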
# UCH37 inh: inhibitors of human deubiquitinating enzyme UCH37; Q9Y5K5; purified proteasome/UCH37, Ub-AMC cleavage fluorescence; inhibition, % (test concentration not listed); 0.33% of 330,000 active; AID 588478;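 active = mean inhibition over replicate wells above about 20%, limit read from the data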
# Target sequence (Q9Y5K5 whole entry, looked up): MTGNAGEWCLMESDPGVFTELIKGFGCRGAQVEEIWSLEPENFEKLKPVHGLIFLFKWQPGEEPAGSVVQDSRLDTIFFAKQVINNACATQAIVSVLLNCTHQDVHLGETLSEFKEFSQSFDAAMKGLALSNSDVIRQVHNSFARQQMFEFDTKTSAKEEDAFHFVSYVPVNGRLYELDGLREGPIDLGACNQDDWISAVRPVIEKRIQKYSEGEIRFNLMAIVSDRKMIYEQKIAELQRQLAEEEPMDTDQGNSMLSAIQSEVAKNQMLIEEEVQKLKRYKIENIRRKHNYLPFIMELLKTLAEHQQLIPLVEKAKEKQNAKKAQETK
#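 Schedule: 30 min plus 25 min, room temperature / Material: human UCH37 within purified proteasomes / Technique: AMC fluorescence intensity at 355/460 nm / Buffer or medium: pH 7.4 Tris-HCl (50 mM) with ovalbumin, ATP-MgCl2, DTT / Controls: wells without proteasome as full block, compound-free enzyme plus substrate as uninhibited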
# Numbers stand for hits; 0 = inactive; - = no result shown. The sample as a whole holds a higher share of hits than the screen did.
SMILES,UPR CHOP act,Fh CTSL1 inh,UPR XBP1 act,CHOP inhibitor,UCH37 inh
Cc1cccc(N=C2NC(=O)S/C2=C\c2ccco2)c1,0,0,0,72.4,0
COc1ccc(CCC(C)Nc2cccc(F)c2)cc1 (stereo unspecified),0,0,0,88,0
CCOc1ccc(C(=O)NC(=S)NC2CCCC2)cc1[N+](=O)[O-],0,0,0,71,0
O=C(NCC1CCCO1)c1nn2c(C(F)(F)F)cc(-c3ccco3)nc2c1Cl (stereo unspecified),0,0,0,-,0
COc1cc(NC(=O)c2cc(C3CC3)on2)c(OC)cc1Cl,0,0,0,83.8,0
COC(=O)c1ccc(C=NNC(=O)C(=O)N2CCCCCC2)cc1,-,-,-,-,0
CN(C)S(=O)(=O)c1cccc(C(=O)Nc2ccccc2)c1,0,0,0,0,0
CCOc1ccccc1NC(=O)C(=O)/C=C(\O)c1cc(OC)ccc1OC,0,0,0,95,-
O=C(CCC(=O)OCCCC(F)(F)C(F)(F)F)Nc1ccc(Cl)cc1Cl,0,0,0,80.1,0
N#CC(=C(O)c1ccco1)c1nc2ccccc2s1,-,-,-,-,0
CC(C)(C)CC(C)(C)NC(=S)NC1CCN(Cc2ccccc2)CC1,0,0,0,71,0
CCCCCCCCOC(=O)c1c(CSC(=N)N)n(C)c2cc(Br)c(OC(C)=O)cc12,0,0,0,100,0
O=C(NC(=S)Nc1nc(-c2ccc(Br)cc2)cs1)c1ccco1,0,0,0,84,0
CCOc1ccc(N(C)S(=O)(=O)c2ccc(-c3ccc(=O)[nH]n3)s2)cc1,0,40.4,0,-,0
COC(=O)c1c(NC(NC(=O)C(C)(C)C)C(Cl)(Cl)Cl)sc2c1CCC2 (stereo unspecified),0,0,0,77.6,0
CC(C)c1ccc(N=Cc2c(O)c3ccccc3oc2=O)cc1,0,0,0,-,0
COc1cccc(NC(=O)Nc2ccc(C)c(Cl)c2)c1,0,0,0,87.8,0
O=C1NN(c2ccccc2)C(=O)/C1=C\c1ccccc1,0,-,0,-,0
CCOC(=O)C1C(=O)NC(c2ccccc2)=NC1c1cccc(Br)c1 (stereo unspecified),0,21.8,0,0,0
CC(=NN=C(N)N)c1cc(Cl)ccc1Cl,-,-,-,-,0
CCOC(=O)c1cc(-c2ccc(Cl)cc2)nc2c1c(=O)[nH]c(=O)n2CCOC,0,0,0,78,0
COc1cc(C(=O)OCC(=O)Nc2c(F)cccc2F)cc(OC)c1C,0,0,0,94,0
CC(=O)c1sc(NC(=O)c2cc(-c3ccccc3)nn2-c2ccccc2)nc1C,0,0,0,0,0
O=C(CCCOc1ccc(Cl)cc1Cl)NN=Cc1cccc([N+](=O)[O-])c1,-,-,-,-,0
CN(CCc1ccccc1)C1CCCN(S(=O)(=O)CC(F)(F)F)C1 (stereo unspecified),0,19,0,-,0
SMILES,UPR CHOP act,Fh CTSL1 inh,UPR XBP1 act,CHOP inhibitor,UCH37 inh
COc1cc(C=NNC(=O)c2nonc2N)c(OC)cc1Br,-,-,-,-,0
Cn1c(=O)c(C(=O)Nc2ccccn2)c(O)c2ccccc21,0,0,0,72,0
Cc1cc(Br)ccc1SCC(=O)OC/C(O)=C(\C#N)c1nc2ccccc2[nH]1,0,0,0,101.5,-
COc1cccc(/C=N/NC(N)=S)c1OCc1ccccc1Cl,0,0,0,0,-
COc1ccc(OC)c(/C(O)=C/C(=O)C(=O)Nc2cc(C)ccc2OC)c1,0,0,0,0,-
Cc1n[nH]c(C)c1CCC(=O)NN=Cc1c[nH]c2ccccc12,-,-,-,-,0
CCOC(=O)/C(C#N)=C/c1ccc(-c2ccsc2C(=O)OC)o1,0,0,0,74,0
CCOc1ccc(N(CC(=O)Nc2ccccc2C)S(=O)(=O)c2c(C)noc2C)cc1,0,0,0,-,0
COc1ccc(C(=NOC(C)=O)c2nccc3cc(OC)c(OC)cc23)cc1OC,-,-,-,-,0
CCc1c(C(=O)Nc2ccccc2C(N)=O)csc1C,0,0,0,-,0
COCCNC(=S)NN=C(C)c1ccc(C)c([N+](=O)[O-])c1,-,-,-,-,0
COc1ccc(C=NNC(=O)c2ccc(Cn3cc([N+](=O)[O-])cn3)o2)cc1O,-,-,-,-,0
C/C(=C\C(=O)c1ccc(Br)cc1)NCc1ccc(C)cc1,0,0,0,77.1,0
O=C(NN=Cc1ccc(Cl)cc1)C1=NOC2COC3(CCN(c4ccc([N+](=O)[O-])cc4)CC3)OCC12 (stereo unspecified),-,-,-,-,0
NS(=O)(=O)c1ccc(CCNc2ncnc3c2c(-c2ccccc2)cn3-c2ccc(F)cc2)cc1,0,0,0,75,0
C=C(C)COc1ccc(-c2nc(N)ncc2Oc2ccc(OC)cc2)c(O)c1,0,0,0,0,0
CCOc1ccc(NC(=O)CN2C(=O)COc3ccc(Cl)cc32)cc1,0,0,0,76,0
COc1cc(C(=O)OCC(=O)Nc2c(F)c(F)c(F)c(F)c2F)cc(OC)c1OC,0,0,0,0,0
Cc1nn(C(=O)c2cccs2)c(C)c1CN1C(=O)c2ccccc2C1=O,0,0,0,81.0,0
S=c1[nH]nc(C2CCCCC2)n1N=Cc1ccc(Br)cc1,-,-,-,-,0
C(=NNc1nn2cnnc2c2ccccc12)c1ccco1,-,-,-,-,0
COc1cc(C(=O)Nc2cccc(-c3nc4cc(C)ccc4o3)c2)cc(OC)c1OC,0,0,0,75,0
CC(NC(=O)/C(C#N)=C/c1ccc([N+](=O)[O-])o1)c1ccccc1 (stereo unspecified),0,0,0,-,-
COc1cccc(C=NNc2snc(SC)c2C#N)c1O,-,-,-,-,0
Cc1cccc(OCC(=O)Nc2ccccc2-c2ccccc2)c1,-,0,-,85,0
O=C1N/C(=C/c2cccn2-c2ccccc2)C(=O)N1Cc1ccc(F)cc1,0,0,0,0,0
Cn1c(SCc2ccccc2)nc(C(F)(F)F)cc1=O,0,0,0,0,0
